Casp6 inh: inhibitors of human caspase-6 | purified caspase-6, Z-VEID-R110 cleavage fluorescence | inhibition, % at 12.5 µM | hit rate 0.53% among 350,000;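 active means mean inhibition across replicates at least about 35%, with every replicate also reaching that limit, limit read from the data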;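 further: 0% = median of neutral control wells and 100% = no fluorescence left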
Target sequence (P55212 24-179 limits assumed): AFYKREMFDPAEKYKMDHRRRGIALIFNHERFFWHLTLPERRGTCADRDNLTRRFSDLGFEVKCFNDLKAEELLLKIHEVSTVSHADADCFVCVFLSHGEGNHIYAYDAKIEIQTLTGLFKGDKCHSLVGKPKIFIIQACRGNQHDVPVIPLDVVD
Target sequence (P55212 194-293 limits assumed): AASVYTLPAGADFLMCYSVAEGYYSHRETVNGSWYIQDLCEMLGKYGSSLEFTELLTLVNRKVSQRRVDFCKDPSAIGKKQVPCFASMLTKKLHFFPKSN
XiGFP reactiv: X-chromosome reactivation activator; XiGFP mouse fibroblasts, % GFP-positive cells imaging, 3 d; cells co-treated with 5-aza-dC sensitizer; scaled so ellipticine positive control = 100%; activation, % at 7.58 µM; hit rate 0.055% among 360,000; AID 743238;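 active means mean normalized replicate activation at least 10% and every replicate at or above 10%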;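 further: 0% = median of on-plate neutral control wells and 100% = ellipticine 6 µM median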
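Material: XiGFP fibroblasts, SV40-immortalized; Buffer or medium: DMEM containing 5-aza-dC; Compound dosing: single point; Times: 3 days compound exposure.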
RAD52 anneal inh: blocks human RAD52 DNA annealing | P43351 | recombinant RAD52 DNA annealing, FRET fluorescence | inhibition, % at 18.7 µM | hit rate 0.46% among 360,000;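 active means every replicate showing at least 50% inhibition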
S100A4 MyoIIA: blocks human S100A4 binding to myosin IIA peptide | hit rate 0.14% among 360,000 | P26447 | inhibition, % at 10.7 µM | S100A4/TAMRA-MyoIIA peptide fluorescence polarization | AID 652163;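 active means mean inhibition of at least 70% across replicates, with every replicate also reaching that level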
Target sequence (P26447 whole entry, looked up): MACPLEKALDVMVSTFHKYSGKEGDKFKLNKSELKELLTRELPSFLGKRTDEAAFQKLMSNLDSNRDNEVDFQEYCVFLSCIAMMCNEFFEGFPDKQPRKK
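Material: S100A4 monomer (human). Medium: Calcium-containing HEPES buffer, pH 7.2. Probe or stimulus: labelled myosin peptide probe, 5 nM. Compound dosing: one concentration per compound. Timing: polarization read 5 min after assay mix addition, stable 5–60 min. Benchmarks: DMSO as neutral control, TFP as positive control.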
MLL AF4-AF9 inh: MLL-AF4/AF9 protein interaction inhibition; P42568; AlphaScreen, biotin-AF4 peptide binding to FLAG-AF9; inhibition, % at 10 µM; hit rate 0.47% among 350,000;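 active means every replicate reaching a set inhibition limit, whatever the replicate mean, cut at about 25% in these data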;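 further: 0% = plate neutral control median and 100% = total signal loss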
RAD54 inh: RAD54 (human) branch migration inhibition; hit rate 0.14% among 360,000; inhibition, % at 10.4 µM; RAD54 Holliday junction branch migration, FAM/BHQ fluorescence;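 active means mean normalized replicate activity at least 40 and at least half of replicates scoring 40 or more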;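 further: 0% = median of neutral control wells and 100% = median of positive control wells; inhibitors cause a drop in the FAM fluorescence signal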
Active calls of the source: *; x = no result shown. Rows were chosen to be rich in hits. Some 1.3% of all compounds tested hit in one or more screens of this group.

SMILES	Casp6 inh	XiGFP reactiv	RAD52 anneal inh	S100A4 MyoIIA	MLL AF4-AF9 inh	RAD54 inh
CCN1C(=O)[C@H]2[C@@H](c3ccc(-c4ccc5c(c4)OCO5)c(OC)c3)N[C@@](C)(C(=O)OC)[C@H]2C1=O	1	0	-17	99*	-22	3
CO[C@@H]1CN(C)C(=O)c2cc(NC(C)=O)ccc2OC[C@H](C)N(C(=O)CC2CC2)C[C@H]1C	-2	0	-3	-3	-2	-5
COc1ccccc1Oc1ccc(S(=O)(=O)N2CCCCC2C)cc1 (stereo not given)	x	0	-14	0	1	14
CC(=O)N1CCCc2cc(S(=O)(=O)N3CCCC(C(=O)NCc4ccccc4Cl)C3)ccc21 (stereo not given)	0	0	-27	-3	32*	-2
O=[N+]([O-])c1cc2c(cc1/C=N/NS(=O)(=O)c1ccc(Br)cc1)OCO2	44*	0	2	-3	-1	x
COc1ccccc1N1CCN(/N=C\c2sccc2C)CC1	0	0	-11	2	30*	x
O=C1c2ccccc2[C@@H]2C[C@@H](O)[C@H](Nc3cccc4ccccc34)CCN12	39*	0	-17	-3	0	4
O=C(Nc1ccc(F)cc1)Nc1nnc(-c2ccccc2)o1	3	0	-11	3	0	2
Cc1ccc(NC(=O)NNS(=O)(=O)c2ccc(Br)cc2)cc1	x	x	x	x	x	-6
C[C@H](CO)N1C[C@H](C)[C@@H](CN(C)Cc2ccc(-c3ccccc3)cc2)Oc2ccc(NC(=O)Nc3cccc4ccccc34)cc2C1=O	-1	0	12	1	-1	6
C[C@@H]1CN([C@@H](C)CO)C(=O)c2cc(N(C)C)ccc2O[C@H]1CN(C)S(C)(=O)=O	-1	0	-13	-2	-4	-2
Cc1ccc(S(=O)(=O)N(C)C[C@H]2Oc3ccc(NC(=O)Nc4ccccc4)cc3C(=O)N([C@@H](C)CO)C[C@H]2C)cc1	-1	0	-7	102*	4	-8
C[C@@H]1CN([C@@H](C)CO)C(=O)c2cc(NS(=O)(=O)c3cn(C)cn3)ccc2O[C@@H](C)CCCCO[C@@H]1CN(C)Cc1ccc(C(F)(F)F)cc1	-13	-1	-8	-2	-1	-1
C[C@@H]1CCCCO[C@@H](CN(C)C(=O)C2CCCCC2)[C@@H](C)CN([C@H](C)CO)C(=O)c2cc(NC(=O)CCCCCC(=O)Nc3ccccc3N)ccc2O1	-2	-1	-2	103*	-3	6
COc1ccc(NC(=O)N[C@@H]2CC[C@H](CCn3cc(-c4ccccn4)nn3)O[C@@H]2CO)cc1	-2	0	-2	4	0	5
Cc1noc(C)c1NC(=O)N(C)C[C@H]1Oc2ccc(NC(=O)CCCN(C)C)cc2CC(=O)N([C@@H](C)CO)C[C@@H]1C	-2	0	8	-19	31*	6
CO[C@@H]1CN(C)C(=O)c2ccc(NC(=O)Nc3cc(Cl)cc(Cl)c3)cc2OC[C@H](C)NC[C@@H]1C	1	0	58*	-4	12	8
COC(=O)c1ccc(N2NC(=O)/C(=C/c3ccc(-c4ccc(Cl)c(C(=O)O)c4)o3)C2=O)cc1	58*	0	20	12	1	x
COc1ccc(CNC(=O)c2cc(S(=O)(=O)N3CCOCC3)cn2C)cc1	-2	0	0	-2	3	6
C[C@@H]1CCCCO[C@@H](CN(C)C(=O)Cc2ccccc2)[C@H](C)CN([C@@H](C)CO)C(=O)c2cc(NC(=O)Cc3ccccc3)ccc2O1	-2	0	8	126*	-2	-6
O=[N+]([O-])c1ccccc1/C=C\C=N\N1CCN(c2ccccc2)CC1	1	0	-5	0	42*	2
Cc1ccc(S(=O)(=O)N(C)C[C@H]2Oc3ccc(NC(=O)Nc4ccccc4)cc3CC(=O)N([C@H](C)CO)C[C@@H]2C)cc1	0	23*	16	-65	4	-7
COc1ccc(N2CCN(c3nc(=S)n(-c4ccccc4)c(C)c3C(C)=O)CC2)cc1	-2	x	-59	-7	x	5
CN(c1cc2c(c3c1ccn3C)C1CCC2O1)C1CCCCC1 (stereo not given)	0	0	33	-8	32*	4

Screening data deposited in PubChem by Broad Institute.
